Assay results as given in ChEMBL document CHEMBL4138245, “Design and synthesis of novel quinacrine-[1,3]-thiazinan-4-one hybrids for their anti-breast cancer activity” (Eur J Med Chem, 2018).
Activity calls are given as the source filed them. The rule behind the calls is not given here.

Assays:
MCF7 [1] = assay: Cell cycle arrest in human MCF7 cells assessed as DNA content at 2 uM after 48 hrs by BrdU incorporation assay (reference value: 29.4%); format: functional
A549 = assay: Antiproliferative activity against human A549 cells assessed as compound concentration required to show complete inhibition of cell viability up to 96 hrs by SRB assay; format: functional
[2] = Selectivity index, ratio of compound concentration for cell killing activity in human 184B5 cells to compound concentration for cell killing activity in human MCF7 cells; format: toxicity, cell-based; settings: 184B5 cells versus MCF7 cells, read-out: Selectivity Index
184B5 [3] = assay: Antiproliferative activity against human 184B5 cells at 1 to 2 uM up to 96 hrs by SRB assay; format: cell-based; settings: 184b5, 96 h
MCF7 [4] = assay: Cell cycle arrest in human MCF7 cells assessed as accumulation at S phase at 2 uM after 48 hrs by propidium iodide staining based flow cytometry; format: functional
Method in brief: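 MCF7, MDA-MB231 and non-cancer 184B5 breast cells exposed to 2 μM for 48 h, then cell-cycle analysis by flow cytometry; duplicates, repeated three times.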

MDA-MB-468 = assay: Antiproliferative activity against human MDA-MB-468 cells assessed as compound concentration required to show complete inhibition of cell viability up to 96 hrs by SRB assay; format: functional
[5] = biological target: Serine/threonine-protein kinase mTOR (Homo sapiens) (UniProt P42345); assay: Inhibition of mTOR pathway in human MCF7 cells assessed as reduction in S6K phosphorylation at Thr389 residue at 2 uM after 6 hrs by Western blot method; format: cell-based
MCF7 [6] = assay: Downregulation of Cyclin-A protein expression in human MCF7 cells at 2 uM after 24 to 72 hrs by Western blot method; format: functional, cell-based
MDA-MB-231 [7] = assay: Antiproliferative activity against human MDA-MB-231 cells after 48 hrs by SRB assay; format: functional, cell-based; settings: MDA-MB-231, 48 h
Method in brief: (§1)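 SRB assay: 5,000-10,000 cells/well plated, 24 h at 37 °C/5% CO2 before drug; seven concentrations from 100 μM down (two- to ten-fold serial dilutions, DMSO ≤0.1% final) for 48 h; TCA fixation (10% final, 60 min, 4 °C), 0.4% SRB in 1% acetic acid, solubilized in 10 mM Tris base, absorbance 515-564 nm; growth = (Ti−Tz)/(C−Tz)×100; IC50 from sigmoidal variable-slope fit; triplicates, ≥2 independent experiments.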

[8] = Selectivity index, ratio of compound concentration for cell killing activity in human 184B5 cells to compound concentration for cell killing activity in human BT20 cells; format: toxicity, cell-based; settings: 184B5 cells versus BT20 cells, read-out: Selectivity Index
[9] = Selectivity index, ratio of compound concentration for cell killing activity in human 184B5 cells to compound concentration for cell killing activity in human MDA-MB-231 cells; format: toxicity, cell-based; settings: 184B5 cells versus MDA-MB-231 cells, read-out: Selectivity Index
[10] = biological target: Serine/threonine-protein kinase mTOR (Homo sapiens) (UniProt P42345); assay: Inhibition of mTOR pathway in human MCF7 cells assessed as reduction in 4EBP1 phosphorylation at Thr37/Thr46 residues at 2 uM after 6 hrs by Western blot method; format: cell-based
MDA-MB-231 [11] = assay: Potency index, ratio of cisplatin IC50 to compound IC50 for antiproliferative activity against human MDA-MB-231 cells; format: functional
[12] = biological target: RAC-alpha serine/threonine-protein kinase (Homo sapiens) (UniProt P31749); assay: Upregulation of AKT phosphorylation at Thr308 residue in human MCF7 cells at 2 uM after 24 to 48 hrs by Western blot method; format: cell-based
Sequence of RAC-alpha serine/threonine-protein kinase (Homo sapiens) (P31749 whole entry): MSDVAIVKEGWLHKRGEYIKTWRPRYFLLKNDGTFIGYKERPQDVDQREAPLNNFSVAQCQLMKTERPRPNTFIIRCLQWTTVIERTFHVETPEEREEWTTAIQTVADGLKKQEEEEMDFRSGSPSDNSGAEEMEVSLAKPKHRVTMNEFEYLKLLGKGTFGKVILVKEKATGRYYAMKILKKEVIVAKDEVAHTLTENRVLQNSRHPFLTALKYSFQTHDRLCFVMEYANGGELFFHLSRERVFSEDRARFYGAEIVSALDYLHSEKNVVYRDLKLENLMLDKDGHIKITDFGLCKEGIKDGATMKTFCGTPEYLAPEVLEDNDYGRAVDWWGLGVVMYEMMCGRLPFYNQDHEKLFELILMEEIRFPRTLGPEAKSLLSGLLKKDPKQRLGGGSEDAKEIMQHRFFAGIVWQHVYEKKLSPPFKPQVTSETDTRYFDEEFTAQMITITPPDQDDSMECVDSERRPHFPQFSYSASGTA
Method in brief: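 MCF7 cells were treated with the compound, collected and PBS-washed, then lysed on ice (Triton X-100/Tris pH 7.4 buffer with PMSF and protease inhibitors). Lysates were BCA-quantified, and 30–40 µg protein was resolved on 8% or 10% SDS-PAGE. Proteins were semi-dry transferred to PVDF, milk-blocked and probed with primary antibody overnight at 4 °C, then detected by ECL. Blots are representative of three independent experiments.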

[13] = Selectivity index, ratio of compound concentration for cell killing activity in human MCF10A cells to compound concentration for cell killing activity in human LNCAP cells; format: toxicity, cell-based; settings: MCF10A cells versus LNCAP cells, read-out: Selectivity Index
184B5 [14] = assay: Inhibition of DNA replication in human 184B5 cells assessed as EdU incorporation at 2 uM pretreated for 48 hrs followed by EdU addition at final 45 mins of 48 hrs incubation time (reference value: 55%); format: cell-based; set-up: scale not given: the % may be the effect or the level left; settings: 184b5, 48 h
MCF7 [15] = assay: Antiproliferative activity against human MCF7 cells after 48 hrs by SRB assay; format: functional, cell-based; settings: MCF7, 48 h; method in brief: as §1
MDA-MB-231 [16] = assay: Antiproliferative activity against human MDA-MB-231 cells assessed as compound concentration required to show complete inhibition of cell viability up to 96 hrs by SRB assay; format: functional
[17] = Selectivity index, ratio of compound concentration for cell killing activity in human MCF10A cells to compound concentration for cell killing activity in human MDA-MB-453 cells; format: toxicity, cell-based; settings: MCF10A cells versus MDA-MB-453 cells, read-out: Selectivity Index

COc1ccc2nc3cc(Cl)ccc3c(NCCCN3C(=O)CCSC3c3cccs3)c2c1 (centres undefined)
Activity (MCF7 [1]): 0.9% | Activity (A549): 2 µM | selectivity ratio [2]: 3 to 6 | Activity (184B5 [3]): Non-Toxic | Activity (MCF7 [4]): Active | Activity (MDA-MB-468): 2 µM | inhibition [5]: inactive | Activity (MCF7 [6]): Active | IC50 (MDA-MB-231 [7]): 2800 nM | selectivity ratio [8]: 3 to 6 | selectivity ratio [9]: 3 to 6 | inhibition [10]: Active | Ratio IC50 (MDA-MB-231 [11]): 8.4 | Activity [12]: Active | selectivity ratio [13]: 3 to 6 | Activity (184B5 [14]): 52% | IC50 (MCF7 [15]): 690 nM | Activity (MDA-MB-231 [16]): 2 µM | selectivity ratio [17]: 3 to 6
